T cell modulator: T cell immune modulators affecting CD8 T cell-vesicle binding. 2C CD8+ T cell-vesicle binding, flow cytometry; active compounds read low. response (vesicle binding), % at 7 µM. 330,000 compounds, 0.068% hits. AID 2052;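 active = response, share of CD8 T cells binding vesicles, and their 90th percentile fluorescence all below set limits, cut at about 80% in these data, passing the limit was not always enough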;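 note: values below 100% mean blocked vesicle binding to the CD8+ T cells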
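Assay system – 2C mouse CD8+ T cells · Also added – QL9-loaded Drosophila micro-vesicles · Timing – Cell–vesicle co-incubation 1.5 h at 37 °C, staining 20 min on ice · Signal – flow cytometry of vesicle-bound cells · Measure – percent CD8+ FL2 mean versus row control · Controls – Peptide-free naked vesicles (low) and QL9 vesicles with 0.7% DMSO vehicle (high)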
Myeloid diff 2: compounds promoting myeloid differentiation | ER-HoxA9 myeloid progenitors, lysozyme-GFP differentiation, flow cytometry | calls only at 10 µM | 360,000 compounds, 1% hits;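 active = normalized GFP-positive differentiation at or above the plate's own cutoff, the solvent-only control mean plus 3 SD; inconclusive = no clear call, values can overlap the other calls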;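 note: cells exposed to compound for four days before flow analysis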
NR2E3 ag-1: human photoreceptor-specific nuclear receptor agonism | Q9Y5X4 | CHO-S Gal4-NCOR/VP16-NR2E3 two-hybrid, luciferase | inhibition of corepressor binding, % at 3.98 µM | 360,000 compounds, 0.35% hits | AID 602229;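 active = inhibition above the mean of all tested compounds plus 3 SD, cut at about 70% in these data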;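 note: 0% = DMSO with NR2E3 transfected cells and 100% = cells lacking NR2E3 construct; higher means lower luciferase signal from less NR2E3 corepressor binding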
Target sequence (Q9Y5X4 whole entry, looked up, the tested form may be a part): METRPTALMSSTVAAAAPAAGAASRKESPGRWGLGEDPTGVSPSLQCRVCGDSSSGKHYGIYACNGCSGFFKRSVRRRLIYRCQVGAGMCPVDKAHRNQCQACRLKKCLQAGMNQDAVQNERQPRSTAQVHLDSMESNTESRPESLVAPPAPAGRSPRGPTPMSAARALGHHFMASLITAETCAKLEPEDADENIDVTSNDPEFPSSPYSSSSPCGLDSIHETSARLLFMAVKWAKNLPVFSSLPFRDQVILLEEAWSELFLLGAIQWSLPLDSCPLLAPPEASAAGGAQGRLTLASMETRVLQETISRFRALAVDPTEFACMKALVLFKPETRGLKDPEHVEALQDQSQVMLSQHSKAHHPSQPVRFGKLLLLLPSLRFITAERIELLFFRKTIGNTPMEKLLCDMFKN
GAA850 FXN act: activators of GAA850 frataxin (FXN) promoter. activation, % at 6 µM. HEK293 lucGAA850 FXN promoter luciferase reporter, 24 h; percent of 10 µM SAHA response. 360,000 compounds, 0.56% hits. AID 540364;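 active = activation above the average of all compounds screened plus 3 SD, cutoff fixed separately per campaign, cut at about 7.5% in these data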;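 note: 0% = DMSO wells and 100% = 10 µM SAHA wells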
NR2E3 ag-2: agonists of human nuclear receptor NR2E3 | inhibition of corepressor binding, % at 4.78 µM | GST-NR2E3/biotin-RetCOR TR-FRET, 1536-well | 320,000 compounds, 0.12% hits | AID 2300 | Q9Y5X4;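 active = percent inhibition above the cutoff of mean plus 3 SD of all tested compounds, set per screening campaign, cut at about 20% in these data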;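 note: 0% = DMSO wells and 100% = biotin wells as full block of FRET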
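Material – GST-tagged NR2E3 plus biotinylated RetCOR corepressor · Quantity – NR2E3 fusion 1.35 nM · Times – 5 h incubation at 4 °C · Medium – pH 7.5 Tris-based buffer · Technique – TR-FRET, Eu(K)-anti-GST donor, streptavidin-D2 acceptor, ex 340, em 617/671 nm · Benchmarks – high control biotin, low control 0.6% DMSO · Format – 1536-well plates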
GAA30 counter: activates GAA30 frataxin promoter, counter-screen for GAA850 activators; shares compounds with GAA850 FXN act; HEK293 lucGAA30 FXN promoter luciferase, 24 h; DMSO = 0%, 5 µM ipriflavone = 100%; activation, % at 6 µM; 1,900 compounds, 66% hits; AID 588350;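 active = mean activation above the mean of solvent-only control wells plus 3 SD, cut at about 22% in these data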;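 note: counterscreen of GAA850 promoter hits where activity marks nonselective or luminescence artifacts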
GAA850 confirm: GAA850 FXN promoter activation confirmation; shares compounds with GAA850 FXN act; HEK293 lucGAA850 FXN promoter luciferase reporter, 24 h; 100% = activation by SAHA; activation, % at 6 µM; 1,900 compounds, 86% hits; AID 588351;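 active = mean activation above a set limit taken from the primary screen, cut at about 8% in these data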;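 note: 0% = DMSO wells and 100% = 10 µM SAHA wells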
NR2E3 ag conf: NR2E3 agonism confirmed in two-hybrid assay; shares compounds with NR2E3 ag-1; 2,300 compounds, 51% hits; inhibition, % at 3.98 µM; CHO-S mammalian two-hybrid NR2E3-NCOR, luciferase luminescence; AID 624378;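 active = average inhibition above a cutoff equal to the mean inhibition of all tested compounds plus one SD, cut at about 70% in these data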;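 note: 0% = DMSO in NR2E3 cells and 100% = DMSO in cells lacking NR2E3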
GAL4-VP16 luc: GAL4-VP16 reporter inhibition in NR2E3 agonist counterscreen; shares compounds with NR2E3 ag-1; CHO-S GAL4-VP16 luciferase reporter, luminescence; inhibition, % at 3.98 µM; 2,300 compounds, 29% hits; AID 624379;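 active = mean inhibition above a cutoff equal to the average over all tested compounds plus one standard deviation, cut at about 70% in these data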;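 note: luciferase from a UAS reporter driven by GAL4-VP16 transactivation; 0% = DMSO with VP16-transfected cells and 100% = DMSO with cells lacking VP16; higher means less reporter light so more repression of VP16 activity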
An asterisk follows results filed as active; i = inactive; ? = inconclusive; · = not tested or not shown; + = active, no number. Compounds with a hit are over-represented: about 2% of the library has one in this group of screens.

SMILES	T cell modulator	Myeloid diff 2	NR2E3 ag-1	GAA850 FXN act	NR2E3 ag-2	NR2E3 ag conf	GAL4-VP16 luc	others
COC(=O)C1(F)C(=O)NC(=O)NC1O (stereo unspecified)	·	?	4	·	·	·	·
CC1CCOC(=O)C=CC=CC(=O)OC2CC3OC4C5OC5(C)C(O)CC4(COC(=O)C1O)C2(C)C31CO1 (stereo unspecified)	·	·	102*	-15	·	99*	99*
O=C(CN1CCN(C(=O)COc2cccc(F)c2)CC1)Nc1ccc(Cl)c(C(F)(F)F)c1	190	i	10	0	5	·	·
CCOC(=O)[C@]12Cc3cc(OC)ccc3[C@H]1N(C)C(=O)c1cc(OC)ccc12	·	i	-7	·	·	·	·
COC(=O)C1=C(c2cccc(OCc3ccccc3)c2)C[C@@H]2CC[C@H]1N2C(=O)NCc1ccccc1	338	i	12	-3	3	·	·
C=C1C(C)C2C(Cc3ccccc3)NC(=O)C23C(OC(C)=O)C=CC(C)(O)CC(C)CC=CC3C1O (stereo unspecified)	·	?	41	7.6*	·	·	·	GAA30 counter=17;GAA850 confirm=23*
CC(C)(O)C(=O)Nc1ccc([N+](=O)[O-])c(C(F)(F)F)c1	327	i	-12	12*	1	·	·	GAA30 counter=16;GAA850 confirm=7
C=C1C(=O)O[C@@H]2C[C@@H](C)[C@@H]3C4OC4C(=O)[C@@]3(C)[C@@H](O)[C@H]12 (stereo partly specified)	351	?	77*	-14	-4	-11	2
O=[N+]([O-])c1ccc(N(CCO)CCO)c2c1no[n+]2[O-]	·	i	76*	-9	·	54	44
CCN1/C(=C/C=C/C2=[N+](CC)c3ccccc3C2(C)C)C(C)(C)c2ccccc21	·	?	104*	-14	·	98*	94*
CCOC(=O)[C@]12Cc3cc(Cl)ccc3[C@H]1N(C1CCCCC1)C(=O)c1cc(OC)ccc12	·	i	100*	·	·	99*	78*
CCCC/C(C)=C/[C@@H](NP(=O)(c1ccccc1)c1ccccc1)c1ccccc1	615	i	20	9.2*	1	·	·	GAA30 counter=13;GAA850 confirm=5
COc1ccc(OC(=O)N(C)C[C@H]2OCc3cnnn3CCCC(=O)N([C@H](C)CO)C[C@H]2C)cc1	·	i	-4	0	·	·	·
C=C1C(=O)O[C@@H]2C[C@@H](C)[C@@H]3C=CC(=O)[C@@]3(C)[C@@H](OC(=O)CC(=O)O[C@H]3[C@@H]4C(=C)C(=O)O[C@@H]4C[C@@H](C)[C@@H]4C=CC(=O)[C@]43C)[C@H]12	304	?	96*	-14	2	101*	97*
Cc1cc(N(CCCl)CCCl)ccc1/C=N/NC(=O)c1ccco1	242	?	-43	0	0	·	·
CN1/C(=C\C=Nc2ccccc2)C(C)(C)c2ccccc21	131	i	-1	1	0	·	·
Cc1ccc(OC(=O)N(C)C[C@H]2OCc3cnnn3CCCC(=O)N([C@H](C)CO)C[C@@H]2C)cc1	·	i	2	0	·	·	·
O=c1[nH]c2ccccc2n1C1CCN(C(CCc2ccccc2)c2nnnn2C2CCCCC2)CC1 (stereo unspecified)	·	i	-4	·	·	·	·
COc1ccc(-c2nc3ccccc3c(=O)n2-c2ccc(OC)cc2)cc1	174	i	-12	-1	1	·	·
c1ccc(C(c2ccccc2)c2ccncc2)cc1	·	i	-21	0	·	·	·
CC(O)C1C=CC=CC(=O)OC2CC3OC4C5OC5(C)C(O)CC4(COC(=O)C(O)C(C)CCO1)C2(C)C31CO1 (stereo unspecified)	·	·	92*	-15	·	94*	66
CCCCn1c(O)c(C(C)=NCCc2c[nH]c3ccccc23)c(=O)[nH]c1=O	255	i	-27	-3	-1	·	·
CC(C)OC(=O)c1c(N)n(Cc2ccco2)c2nc3ccccc3nc12	590	i	-4	2	2	·	·
CC1(C)C(C(=O)N2CCN(c3ccc(Cl)cc3)CC2)C1(C)C	·	i	-6	2	-3	·	·
COC(=O)C1CN(C#N)N(c2ccc(Cl)cc2)C12c1ccccc1-c1ccccc12 (stereo unspecified)	183	?	80*	-15	0	92*	63
SMILES	T cell modulator	Myeloid diff 2	NR2E3 ag-1	GAA850 FXN act	NR2E3 ag-2	NR2E3 ag conf	GAL4-VP16 luc	others
CCNC(=O)[C@H]1O[C@@H](n2cnc3c(N)ncnc32)[C@H](O)[C@@H]1O	423	i	6	8.6*	4	·	·	GAA30 counter=35*;GAA850 confirm=18*
C(#CCN1CCCCC1)CN1CCCCC1	·	i	-15	·	·	·	·
Nc1nc(Cl)nc2c1ncn2C1CCC(CO)O1 (stereo unspecified)	·	i	12	·	·	·	·
NC(Cc1ccc(Cl)cc1)c1csc(Nc2ncccn2)n1 (stereo unspecified)	·	+	58	-6	·	51	28
C[C@]12CCC3[C@@H](CC[C@@H]4C[C@H](O)CC[C@]34C)[C@@H]1CCC2=O (stereo partly specified)	95	i	-10	1	-1	·	·
Brc1ccc2[nH]cc(C=NN3CCCCCC3)c2c1	·	i	-25	0	·	·	·
NC(=O)c1cn(C2OC(CO)C(O)C2O)c2ncnc(N)c12 (stereo unspecified)	242	?	101*	-11	-1	99*	99*
COc1ccc(C(c2nnnn2-c2ccc3c(c2)OCCO3)N2CCC3(CC2)C(=O)NCN3c2ccccc2)cc1 (stereo unspecified)	·	i	-12	·	·	·	·
C=C1C(=O)OC2C1CCC(C)C1(O)C=CC(=O)C21C (stereo unspecified)	·	i	33	-13	·	·	·
Cc1ccc(-n2c(=S)[nH]c3ccccc3c2=O)cc1F	·	i	-138	4	·	·	·
CN1Cc2cnnn2-c2ccccc2C1c1ccccc1 (stereo unspecified)	·	i	6	2	·	·	·
BrCC(Br)(Br)Br	i	i	9	-3	2	·	·
N#Cc1cn(C2OC(CO)C(O)C2O)c2ncnc(N)c12 (stereo unspecified)	·	·	98*	14*	·	100*	83*	GAA30 counter=48*;GAA850 confirm=-4
C=C1C(=O)OC2CC(C)C3C=CC(=O)C3(C)C(O)C12 (stereo unspecified)	·	?	92*	-16	·	99*	41
COc1ccc2c3c1O[C@H]1C(=O)CC[C@H]4[C@@H](C2)N(C)CC[C@]314	246	·	-3	-1	·	·	·
